From PubChem
Most compounds without a hit are left out; they make up all but 2% or so of the library.
PAD4 inh: human PAD4 inhibitors, primary screen, biochemical, fluorescence polarization, 1536-well format; Protein-arginine deiminase type-4 (Homo sapiens), Q9UM07; recombinant PAD4, RCA probe fluorescence polarization; inhibition, % at 6.36 µM; actives 0.41% (n = 330,000); AID 485272, 2010;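 active = percent inhibition above a cutoff equal to the mean of all tested compounds plus 3 SD, cut at about 15% in these data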;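 also: 0% = PAD4 with RCA probe and DMSO and 100% = probe without PAD4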
TCR CD3 inh: inhibitors of human TCR-CD3 interaction, primary screen, biochemical, fluorescence, TAMRA-labeled TCR probe; T-cell receptor (TCR); inhibition, % at 9.4 µM; actives 0.37% (n = 360,000); AID 651800, 2012; in the data active = inhibition above about 19%;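 also: recombinant mutant TCR 2C K166C tagged with TAMRA read by polarization; 0% = receptor in buffer alone and 100% = receptor with positive control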
ABHD4 inh: ABHD4 inhibitors, primary screen, biochemical, fluorescence polarization, mouse | inhibition, % at 8.92 µM | purified mABHD4, FP-Rh probe fluorescence polarization | (Lyso)-N-acylphosphatidylethanolamine lipase (Mus musculus), Q8VD66 | AID 720543, 2013 | actives 0.54% (n = 370,000);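 active = inhibition exceeding the mean over every tested compound plus 3 SD, cut at about 30% in these data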;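 also: 0% = plate median of compound wells and 100% = S159A mutant with DMSO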
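Assay system: wild-type mouse ABHD4 protein; compound: single nominal dose of 8.92 µM, 0.89% DMSO final; schedule: 45 min + 60 min at 25 °C; measured by: FP readout, ex 525 nm / em 598 nm; evaluation: % inhibition of FP-Rh probe binding versus controls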
HTRA1 inhibitor: HTRA1 serine protease inhibitors, primary screen, biochemical, fluorescence polarization, HTS; Q92743; recombinant HTRA1, FP-rhodamine activity-based probe; inhibition, % at 5.96 µM; actives 0.5% (n = 340,000); in the data active = inhibition above about 36%;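 also: 0% = enzyme with DMSO and 100% = wells lacking enzyme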
TDP2 absorb: human TDP2 enzyme inhibitors, primary screen, biochemical, epi absorbance, recombinant enzyme; Tyrosyl-DNA phosphodiesterase 2 (Homo sapiens), O95551; T5PNP hydrolysis, p-nitrophenol absorbance 415 nm; inhibition, % at 12.8 µM; actives 0.34% (n = 370,000); AID 720702, 2013;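 active = inhibition above the mean of all tested compounds plus 3 SD, set per campaign, cut at about 25% in these data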;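 also: 0% = DMSO with enzyme and 100% = buffer with substrate but no TDP2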
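System – recombinant human TDP2 · Quantity – TDP2 enzyme at 120 nM final · Doses – single concentration, 12.8 µM nominal, with 1% DMSO · Incubation – 2 h at 37 °C · Measured by – epi absorbance of p-nitrophenol freed from T5PNP by hydrolysis · Read-out – % inhibition relative to enzyme-containing and enzyme-free wells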
SIAE inh: human SIAE inhibitors, primary screen, biochemical, fluorescence polarization, FP-Rh probe, 1536-well HTS; SIAE FP-Rh probe binding; inhibition, % at 9.66 µM; actives 0.69% (n = 370,000); AID 1053197, 2014; Sialate O-acetylesterase (Homo sapiens), Q9HAT2;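 active = inhibition above a cutoff: mean of compounds within the control limits plus 3 SD of those, cut at about 17% in these data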;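 also: 0% = plate median of compound wells and 100% = probe without SIAE protein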
Target sequence (Q9HAT2 whole entry, looked up): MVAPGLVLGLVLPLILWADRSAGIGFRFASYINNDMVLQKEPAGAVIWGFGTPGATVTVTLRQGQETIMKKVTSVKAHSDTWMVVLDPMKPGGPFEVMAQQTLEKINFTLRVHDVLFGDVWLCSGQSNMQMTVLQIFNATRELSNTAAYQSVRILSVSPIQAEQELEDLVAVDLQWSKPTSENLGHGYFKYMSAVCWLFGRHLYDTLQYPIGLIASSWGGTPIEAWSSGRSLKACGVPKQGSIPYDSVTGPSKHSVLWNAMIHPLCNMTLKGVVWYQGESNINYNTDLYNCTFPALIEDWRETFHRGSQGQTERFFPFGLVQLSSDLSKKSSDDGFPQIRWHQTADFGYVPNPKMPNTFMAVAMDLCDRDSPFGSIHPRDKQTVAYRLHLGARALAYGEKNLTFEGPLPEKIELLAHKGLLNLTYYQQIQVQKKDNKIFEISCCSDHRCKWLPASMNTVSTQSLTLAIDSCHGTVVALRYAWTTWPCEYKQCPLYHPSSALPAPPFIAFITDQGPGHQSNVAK
HTRA1 inh conf: HTRA1 protease inhibitors, retest, confirmation, biochemical, fluorescence polarization | actives 66% (n = 1,600) | recombinant HTRA1, FP-rhodamine activity-based probe | shares compounds with HTRA1 inhibitor | inhibition, % at 5.96 µM;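 active = mean inhibition over three repeats above a set limit taken from the earlier primary screen, cut at about 37% in these data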;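 also: 0% = HTRA1 with DMSO and 100% = wells lacking HTRA1; inhibitors block probe binding so polarization drops and inhibition rises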
* hit, by the source's call; . = no result given.

SMILES	PAD4 inh	TCR CD3 inh	ABHD4 inh	HTRA1 inhibitor	TDP2 absorb	SIAE inh	HTRA1 inh conf
O=C(Nc1ccc(N2CCCCC2)c(Cl)c1)c1ccc(N2CCOCC2)c([N+](=O)[O-])c1	-3	-6	-1	-4	9	13	.
CCCC(=O)NC(c1ccccc1)c1ccc2cccnc2c1O (centres undefined)	0	-8	15	47*	-21	17	45*
Oc1ccccc1/C=N/Nc1nn[nH]n1	1	-3	3	8	-12	2	.
FC(F)(F)c1cnc(NNC(=S)Nc2ccccc2)c(Cl)c1	.	-3	11	47*	-3	7	30
Cc1ccc(C)c(COC(=O)CCN=C2NS(=O)(=O)c3ccccc32)c1	2	-5	3	-3	0	-2	.
Cc1oc2c(O)c(O)ccc2c(=O)c1-c1cnn(-c2ccccc2)c1	7	10	22	61*	-12	5	92*
COc1ccc2nc(N=NC3=C(O)CC(C)(C)CC3=O)sc2c1	3	5	26	53*	-6	-4	58*
O=C(CCc1ccccc1)N[C@H]1[C@@H](OC(=O)c2cccnc2)CCC[C@]12C(=O)N(Cc1ccccc1)c1ccccc12	.	.	-2	.	1	-2	.
N#Cc1cccc(NC(=O)COC(=O)c2ccc[n+]([O-])c2)c1	-8	-4	-8	-10	7	-14	.
O=C(N/N=C/c1ccc([N+](=O)[O-])o1)c1sc2ccccc2c1Cl	-14	7	27	52*	-12	-1	55*
Cc1cccc2cc(-c3ccccc3)c(-c3ccccc3)c[n+]12	4	3	17	56*	-4	1	74*
O=C1CCC/C(=N/Nc2ccc(Cl)cc2)C1	-10	2	18	37*	16	6	42*
Cc1[nH]c2c(C)cccc2c1CCNC(=O)c1ccc2c(c1[N+](=O)[O-])C(=O)c1ccccc1C2=O	-4	5	7	42*	-16	5	44*
CCOC(=O)C1CCN(C(=O)c2ccc(C)c(S(=O)(=O)N3CCCC3)c2)CC1	-5	6	1	-3	-7	3	.
CC1(C)C=Cc2c(c3c(c4c(=O)c(-c5ccc(O)cc5)coc24)OC(C)(C)CC3)O1	0	7	0	36*	-5	-3	20
CCn1c(SCC(=O)c2ccc(O)c(O)c2)nnc1-c1ccc(C)cc1	4	2	32*	49*	-8	11	77*
O=C(Nc1c(-c2ccccc2)[nH][nH]c1=O)c1ccc2ccccc2c1	.	12	1	.	8	1	.
CC(C(=O)NC1CC(C)(C)NC(C)(C)C1)c1ccc([N+](=O)[O-])cc1 (centres undefined)	0	-5	-9	-4	2	-8	.
S=C(N=Nc1ccccc1)NNc1ccccc1	-3	3	22	43*	-3	3	43*
CCCC1Nc2ccc(C(=O)O)cc2C2C=CCC12 (centres undefined)	6	.	.	39*	.	.	39*
CN(CC(=O)Nc1ccccc1C(F)(F)F)C(=O)CSc1nnc(N)s1	0	3	-6	10	-11	2	.
CCCCC(=O)NC(c1ccccc1Cl)c1ccc2cccnc2c1O (centres undefined)	-2	-4	10	57*	-10	10	52*
Cc1sc2nc(CN3CCOCC3)nc(N3CCC(C(N)=O)CC3)c2c1C	-3	-2	0	3	-13	0	.
NNC(=O)c1oc2nc(-c3ccccc3)cc(-c3ccccc3)c2c1N	-3	15	16	47*	8	7	13
C=CCN1CCc2c(cc(O)c(O)c2Br)[C@@H](c2ccccc2)C1	-3	6	15	51*	2	-3	68*
SMILES	PAD4 inh	TCR CD3 inh	ABHD4 inh	HTRA1 inhibitor	TDP2 absorb	SIAE inh	HTRA1 inh conf
CCC(=O)N1CCc2cc(Br)c(S(=O)(=O)NCCCN(CC)Cc3ccccc3)cc21	.	.	-1	.	10	1	.
CCOC(=O)C1Nc2ccc(C(=O)O)cc2C2C=CCC12 (centres undefined)	-16	8	25	25	20	-3	.
CN1CCc2nc3ccccc3c(C(=O)OCC(=O)N(CCC#N)c3ccccc3)c2C1	4	-2	6	1	3	-2	.
CN1CCc2cccc3c2[C@@H]1Cc1ccc(O)c(O)c1-3	-2	.	.	49*	.	.	53*
N/C(=N/OC(=O)c1ccccc1Cl)c1ncc([N+](=O)[O-])s1	2	3	2	57*	3	3	34
Oc1c(CN2CCN(c3ccccc3)CC2)cc(Br)c2cccnc12	-4	6	15	56*	7	6	44*
COc1ccc2c(c1)-c1c(ssc1=S)C(C)(C)N2	7	-2	23	38*	-1	7	37*
O=C(CSc1n[nH]c(-c2cccnc2)n1)Nc1ccc(Br)cc1	-5	-3	-21	6	-10	-3	.
Cc1cccc(C)c1NC(=S)NCCc1ccc(O)c(O)c1	-1	2	15	48*	-10	9	109*
COc1ccccc1CN1C[C@@H]2C[C@@H](C3=Cc4cc(Cl)ccc4OC3)N3CCC[C@@]23C1=O	-8	4	0	-44	-7	1	.
N=C(N)c1ccc(N=Nc2c(O)ccc3c2[nH]c2ccccc23)cc1	.	-2	47*	85*	5	9	61*
O=S(=O)(c1cc(F)ccc1F)N1CCC2(CC1)OCCN2S(=O)(=O)c1cccs1	-4	-8	-2	-8	-3	5	.
Cc1cc(C)cc(C(=O)Nc2ccc(N3CCCC3)cc2)c1	-4	2	11	39*	-2	1	11
Cc1cc(C)nc(SCC(=O)N/N=C/c2cccs2)n1	-7	4	5	0	-6	15	.
Cc1cc(C)cc(N2C(=O)CC(Sc3ccccc3C(=O)O)C2=O)c1 (centres undefined)	5	-1	6	6	5	-2	.
COc1ccccc1C(=O)NCCC(=O)NCc1cccnc1	-1	-8	-3	2	1	11	.
CCOC(=O)C1=CC[C@@H](c2ccccc2C(F)(F)F)N(S(=O)(=O)c2ccc(C)cc2)[C@H]1c1ccc(C#N)cc1	.	3	6	.	6	0	.
